Source: ChEMBL document CHEMBL1140733, “Comprehensive study of sansalvamide A derivatives and their structure-activity relationships against drug-resistant colon cancer cell lines” (J Med Chem, 2008)
Peptide text beside a SMILES is read from it.

Tests used:
HCT-116 [1] = test: Cytotoxicity against multidrug-resistant human HCT116 cells by thymidine incorporation assay; format: functional, cell-based
Procedure, shortened: (§1)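 Cells (3000/well) were plated in IMDM (HCT-116), RPMI 1640 (HCT-15) or MEM (WS-1), each with L-glutamine, 10% FBS and 0.1% penicillin-streptomycin. Compounds in DMSO (1% in all wells) were added after about 6 h and left for 72 h, with 3H-thymidine pulsed for the last 16 h. Uptake was scintillation-counted against DMSO controls. IC50 came from four-concentration curves, three experiments in quadruplicate.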

HCT-116 [2] = test: Cytotoxicity against multidrug-resistant human HCT116 cells at 1 uM by thymidine incorporation assay; format: functional
Procedure, shortened: (§2)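 HCT-116 cells were grown in IMDM and HCT-15 in RPMI 1640, each with L-glutamine, 10% FBS and penicillin-streptomycin, at 3000 cells/well. Compound was applied at 1 µM in 1% DMSO for 72 h total, with 3H-thymidine added for the final 16 h. Percent growth inhibition versus DMSO controls was scintillation-counted, averaging three wells in each of three assays.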

HCT-116 [3] = test: Selectivity for multidrug-resistant human HCT116 cells over human WS1 cells; format: functional
HCT-15 [4] = test: Cytotoxicity against multidrug-resistant human HCT15 cells at 1 uM by thymidine incorporation assay; format: functional; procedure, shortened: as §2
HCT-15 [5] = test: Selectivity for multidrug-resistant human HCT15 cells over human WS1 cells; format: functional
[6] = Cytotoxicity against human WS1 cells by thymidine incorporation assay; format: cell-based; procedure, shortened: as §1
HCT-15 [7] = test: Cytotoxicity against multidrug-resistant human HCT15 cells by thymidine incorporation assay; format: functional, cell-based; procedure, shortened: as §1

| Structure (SMILES) | IC50 (HCT-116 [1]) [µM] | inhibition at 1 µM (HCT-116 [2]) [%] | Ratio IC50 (HCT-116 [3]) | inhibition at 1 µM (HCT-15 [4]) [%] | Ratio IC50 (HCT-15 [5]) | IC50 [6] [µM] | IC50 (HCT-15 [7]) [µM] |
| --- | --- | --- | --- | --- | --- | --- | --- |
| CC(C)C[C@@H]1NC(=O)[C@H](Cc2ccccc2)NC(=O)[C@@H](Cc2ccccc2)N(C)C(=O)[C@H](C(C)C)NC(=O)[C@H](CC(C)C)NC1=O | 0.8 | 59 | >250 | 57 | >250 | 200 | 0.7 |
| CC(C)C[C@@H]1NC(=O)[C@H](Cc2ccccc2)NC(=O)[C@H](CC(C)C)NC(=O)[C@H](C(C)C)NC(=O)[C@H](CC(C)C)NC1=O (HELM PEPTIDE1{F.L.L.V.L}$PEPTIDE1,PEPTIDE1,1:R1-5:R2$$$V2.0) | 25 | 28 | – | 10 | – | 200 | 46 |
| CC(C)C[C@@H]1NC(=O)[C@H](Cc2ccccc2)NC(=O)[C@H](CC(C)C)NC(=O)[C@@H](C(C)C)NC(=O)[C@H](CC(C)C)NC1=O (HELM PEPTIDE1{F.L.L.[dV].L}$PEPTIDE1,PEPTIDE1,1:R1-5:R2$$$V2.0) | 1.3 | 48 | – | 48 | – | 20 | 0.8 |
| CC(C)C[C@@H]1NC(=O)[C@H](C(C)C)NC(=O)[C@H](CC(C)C)NC(=O)[C@H](CC(C)C)N(C)C(=O)[C@H](Cc2ccccc2)NC1=O (HELM PEPTIDE1{F.[meL].L.V.L}$PEPTIDE1,PEPTIDE1,1:R1-5:R2$$$V2.0) | 0.8 | 59 | – | 35 | – | 200 | 4.5 |
| CC(C)C[C@@H]1NC(=O)[C@H](CC(C)C)NC(=O)[C@@H](Cc2ccc(O)cc2)NC(=O)[C@H](CC(C)C)NC(=O)[C@H](C(C)C)NC1=O (HELM PEPTIDE1{L.L.V.L.[dY]}$PEPTIDE1,PEPTIDE1,1:R1-5:R2$$$V2.0) | 1.5 | 45 | – | 47 | – | 200 | 1 |
| CC(C)C[C@@H]1NC(=O)[C@H](C(C)C)NC(=O)[C@H](CC(C)C)NC(=O)[C@@H](CC(C)C)N(C)C(=O)[C@H](Cc2ccccc2)NC1=O (HELM PEPTIDE1{[CC(C)C[C@H](C(=O)[*:2])N(C)[*:1]].L.V.L.F}$PEPTIDE1,PEPTIDE1,1:R1-5:R2$$$V2.0) | 2 | 42 | – | 48 | – | 200 | 1.2 |
| CC(C)C[C@@H]1NC(=O)[C@H](Cc2ccccc2)NC(=O)[C@H](CC(C)C)NC(=O)[C@@H](C(C)C)N(C)C(=O)[C@H](CC2CCCCC2)NC1=O (HELM PEPTIDE1{[Cha].[CC(C)[C@H](C(=O)[*:2])N(C)[*:1]].L.F.L}$PEPTIDE1,PEPTIDE1,1:R1-5:R2$$$V2.0) | 2.1 | 48 | – | 60 | – | 4 | 0.8 |
| CC(C)C[C@@H]1NC(=O)[C@H](C(C)C)NC(=O)[C@H](CC(C)C)N(C)C(=O)[C@@H](CC(C)C)NC(=O)[C@@H](Cc2ccccc2)NC1=O (HELM PEPTIDE1{[dL].[meL].V.L.[dF]}$PEPTIDE1,PEPTIDE1,1:R1-5:R2$$$V2.0) | 0.7 | 64 | – | 42 | – | 136 | 2.2 |
| CC(C)C[C@@H]1NC(=O)[C@H](CC(C)C)NC(=O)[C@H](Cc2ccccc2)N(C)C(=O)[C@H](CC(C)C)NC(=O)[C@H](C(C)C)NC1=O (HELM PEPTIDE1{[meF].L.L.V.L}$PEPTIDE1,PEPTIDE1,1:R1-5:R2$$$V2.0) | > 50 | 2 | – | 18 | – | – | > 50 |
| Nc1ccn([C@@H]2O[C@H](CO)[C@@H](O)C2(F)F)c(=O)n1 [GEMCITABINE] | 14.3 | – | – | – | – | 200 | 11.8 |
